The values below come from ChEMBL document CHEMBL5385869, “Novel 4-aminoquinolines: Synthesis, inhibition of the Mycobacterium tuberculosis enoyl-acyl carrier protein reductase, antitubercular activity, SAR, and preclinical evaluation” (Eur J Med Chem, 2023).

Usually CC50 stands for the concentration that lowers cell viability or growth by half. One may read the Kd as a measure of binding affinity in units of concentration. The Ki is the equilibrium dissociation constant of an inhibitor or competing ligand from its target.

Data set [1] is described as follows: Toxicity in mouse assessed as animal death at 300 mg/kg administered as single dose and measured for 14 days. The settings on record: in vivo, 336 h, time 14 day. It is filed as organism-based. The gist of the method: (§1)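 Acute oral toxicity study. At day 14 the animals were euthanized, and kidneys, liver and spleen were weighed and inspected macroscopically.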

A short description of data set [2]: Permeability of compound at 10 uM measured after 5 hrs by PAMPA assay. It is filed as ADME. The settings on record: read-out: permeability. The gist of the method: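 PAMPA: compounds at 10 μM in 2% DMSO added to a pH 7.4 donor phase, 5 h at room temperature. Receptor-side concentration (pH 7.4) measured to derive permeation rate. Alprenolol is the analytical control.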
On the technique in general: The PAMPA barrier holds no transporters, so it reflects passive diffusion.

Data set [3] is described as follows: Toxicity in CF-1 mouse assessed as reduction in body weight at 150 uM/kg, po administered daily for 14 days. It is filed as organism-based. The settings on record: in vivo, 336 h, time 14 day. The gist of the method:
(§2)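 Mice were infected with M. tuberculosis H37Rv. From 7 days after infection, test and reference drugs were given daily by oral gavage for 14 days, with a vehicle-only group. Body weight was followed over the course of the experiment.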

Data set [4] is described as follows: Toxicity in mouse assessed as effect on lung weight at 300 mg/kg administered as single dose and measured for 14 days. The settings on record: in vivo, 336 h, time 14 day. It is filed as organism-based.
The next data set concerns Klebsiella pneumoniae. The experiment in a line: Antibacterial activity against multidrug-resistant Klebsiella pneumoniae clinical isolates assessed as inhibition of bacterial growth at 20 uM by broth microdilution method. In kind it is functional, organism-based. The method, boiled down: (§3)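 Broth microdilution in triplicate against a small bacterial panel, with compounds tested at 20 μM for growth inhibition.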
(In broth dilution the organism is exposed to a series of concentrations in liquid medium.)

Data set [5] can be described thus: Metabolic stability in rat liver microsomes assessed as intrinsic clearance at 2 uM measured upto 30 mins by HPLC/MS/MS analysis. In kind it is ADME, Microsome. The settings on record: read-out: CLH. The gist of the method: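 Compounds at 2 μM incubated at 37 °C with 1 mg/mL rat liver microsomes containing NADPH. Parent compound consumption followed over time.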

Data set [6] deals with T1, Enoyl-[acyl-carrier-protein] reductase [NADH] (Mycobacterium tuberculosis) (UniProt P9WGR1).
T1 sequence (whole entry): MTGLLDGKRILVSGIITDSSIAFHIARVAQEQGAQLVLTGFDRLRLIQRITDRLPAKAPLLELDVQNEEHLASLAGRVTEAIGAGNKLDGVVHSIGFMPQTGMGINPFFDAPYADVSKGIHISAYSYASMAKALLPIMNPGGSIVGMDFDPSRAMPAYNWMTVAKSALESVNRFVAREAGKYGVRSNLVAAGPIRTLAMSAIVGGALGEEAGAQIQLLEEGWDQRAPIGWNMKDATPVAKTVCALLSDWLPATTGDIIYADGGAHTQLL
Put plainly: Binding affinity to Mycobacterium tuberculosis InhA assessed as gibbs free energy change at 250 uM in presence of NADH by fluorescence spectroscopy. The method, boiled down: (§4)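 Titration of pre-formed MtInhA:NADH complex (2 mL of 3 μM enzyme with 20 μM NADH), adding microliter aliquots of 250 μM ligand stock with dilution kept ≤1%. Intrinsic fluorescence read at 295 nm excitation, 310–500 nm emission. Temperatures 15, 20, 25 and 30 °C. KD is fitted to a hyperbolic isotherm. ΔH°, ΔS° and ΔG° come from van't Hoff analysis of KD across temperatures.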

Data set [7] is described as follows: Selectivity index, ratio of CC50 for African green monkey Vero cells by MTT assay to MIC for pan-sensitive Mycobacterium tuberculosis H37Rv ATCC 27294. It is filed as toxicity, cell-based. The settings on record: read-out: Selectivity Index. For orientation: Tetrazolium assays rely on reduction of a dye to a coloured formazan, in cell work by metabolically active cells.

A short description of data set [8]: Cytotoxicity against human HepG2 cells assessed as reduction in cell viability incubated for 72 hrs by MTT assay. In kind it is toxicity, cell-based. The gist of the method: (§5)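 Cells grown in DMEM with 10% FBS. HepG2 seeded at 4 × 10³ and Vero at 2 × 10³ cells/well, 24 h before dosing. Compounds at 1, 5 and 20 μM in 1% DMSO for 72 h at 37 °C, 5% CO2. MTT readout: 5 mg/mL reagent for 4 h, absorbance at 595 nm. Neutral red readout: 25 μg/mL dye for 3 h, then acid-ethanol desorb. Viability is expressed relative to 1% DMSO controls.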

A short description of data set [9]: Chemical stability in 0.1 M HCl solution at pH 1.2 assessed as parent compound remaining at 1 to 10 uM measured after 24 hrs by HPLC-EM/MS analysis. In kind it is physicochemical. The settings on record: dose 1-10 µM, read-out: Stability. The gist of the method:
(§6)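 Compounds at 1–10 μM incubated 24 h at 37 °C in three media: pH 1.2 (0.1 M HCl), pH 7.4 (PBS) and pH 9.1 (0.1 M NH4HCO3). Remaining parent compound quantified afterward.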

Data set [10] can be described thus: Toxicity in mouse assessed as effect on spleen weight at 300 mg/kg administered as single dose and measured for 14 days. The settings on record: in vivo, 336 h, time 14 day. In kind it is organism-based. The gist of the method:
as §1

The target of data set [11] is T2, Enoyl-[acyl-carrier-protein] reductase [NADH] (Mycobacterium tuberculosis, UniProt P9WGR1).
T2 sequence (P9WGR1 whole entry): T1 sequence (whole entry)
Put plainly: Binding affinity to Mycobacterium tuberculosis InhA assessed as dissociation constant at 250 uM at 30 degreeC in presence of NADH by fluorescence spectroscopy. The gist of the method:
as §4

A short description of data set [12]: Toxicity in CF-1 mouse assessed as reduction in body weight at 300 uM/kg, po administered daily for 14 days. In kind it is organism-based. The settings on record: in vivo, 336 h, time 14 day. The method, boiled down: as §2
Data set [13] addresses T1, Enoyl-[acyl-carrier-protein] reductase [NADH] (Mycobacterium tuberculosis). The experiment in a line: Binding affinity to Mycobacterium tuberculosis InhA assessed as change in enthalpy at 250 uM in presence of NADH by fluorescence spectroscopy.
In another data set the test system is Escherichia coli. Put plainly: Antibacterial activity against Escherichia coli ATCC 25922 assessed as inhibition of bacterial growth at 20 uM by broth microdilution method. In kind it is functional, organism-based. The gist of the method: as §3
The nature of data set [14]: Toxicity in mouse at 300 mg/kg administered as single dose and measured for 14 days. In kind it is organism-based. The settings on record: in vivo, 336 h, time 14 day. The gist of the method:
as §1

Data set [15] in a line: Toxicity in CF-1 mouse assessed as reduction in body weight at 300 to 450 uM/kg, po administered daily for 14 days. In kind it is organism-based. The settings on record: in vivo, 336 h, dose 300-450 µM/Kg, time 14 day. The gist of the method: as §2
Data set [16] in a line: Selectivity index, ratio of CC50 for human HepG2 cells by MTT assay to MIC for pan-sensitive Mycobacterium tuberculosis H37Rv ATCC 27294. In kind it is toxicity. The settings on record: read-out: Selectivity Index.
The target in data set [17] is T2, Enoyl-[acyl-carrier-protein] reductase [NADH]. Put plainly: Binding affinity to Mycobacterium tuberculosis InhA assessed as dissociation constant at 250 uM at 20 degreeC in presence of NADH by fluorescence spectroscopy. The gist of the method: as §4
For data set [18] the target is unchanged. Put plainly: Binding affinity to Mycobacterium tuberculosis InhA assessed as dissociation constant at 250 uM at 25 degreeC in presence of NADH by fluorescence spectroscopy. The method, boiled down: as §4
The target is the same in data set [19]. Put plainly: Noncompetitive inhibition of Mycobacterium tuberculosis InhA using DD-CoA as substrate assessed as inhibition constant for enzyme-substrate-inhibitor ternary complex in presence of varying concentrations of NADH by double reciprocal plot analysis.
The nature of data set [20]: Chemical stability in 0.1 M NH4HCO3 solution at pH 9.1 assessed as parent compound remaining at 1 to 10 uM measured after 24 hrs by HPLC-EM/MS analysis. It is filed as physicochemical. The settings on record: dose 1-10 µM, read-out: Stability. The method, boiled down: as §6
The target of data set [21] is T2, Enoyl-[acyl-carrier-protein] reductase [NADH]. The experiment in a line: Binding affinity to Mycobacterium tuberculosis InhA assessed as dissociation constant at 250 uM at 15 degreeC in presence of NADH by fluorescence spectroscopy. The method, boiled down:
as §4

Data set [22] can be described thus: Toxicity in mouse assessed as effect on body weight at 300 mg/kg administered as single dose and measured for 14 days. In kind it is organism-based. The settings on record: in vivo, 336 h, time 14 day. The method, boiled down: as §1
Data set [23] in a line: Cytotoxicity against African green monkey Vero cells assessed as reduction in cell viability incubated for 72 hrs by neutral red uptake assay. The settings on record: chlorocebus sabaeus. In kind it is toxicity, cell-based. The method, boiled down:
as §5

SMILES strings stand for the structures. Calls of active or inactive are those of the source. The rule behind the calls is not given here.

As for `Cc1cc(Nc2ccc(N3CCCCC3)cc2)c2cc(Br)ccc2n1`, the Activity entry in data set [1], in data set [3], in [4], in data set [10], in data set [12] and in [14] was “Non-Toxic” each time. Further, the Activity result in data set [15] and in data set [22] was “Non-Toxic” each time. Besides, the Papp at 5 h, 10 µM in data set [2] amounted to 3.16 ×10⁻⁶ cm/s. For the same compound, the outcome in the data set on Klebsiella pneumoniae and with Escherichia coli was inactive. Further, in [5], the CLint scaled at 2 µM turned out to be 36.2 mL/min/kg. Moreover, in [6], the deltaG is -8.3 kcal/mol. The selectivity ratio in data set [7] and in [16] was > 50 each time. Moreover, the CC50 at 72 h in data set [8] is > 20000 nM; in data set [23], 12200 nM. Moreover, the remaining at 24 h, up to 10 µM turned out to be 94.6% in data set [9] and 47% in data set [20]. Also, the Kd came to 1340 nM in [11], 470 nM in data set [17], 810 nM in data set [18] and 280 nM in [21]. The deltaH in data set [13] is -18.3 kcal/mol. In addition, the Ki in data set [19] stood at 150 nM.

`Cc1cc(Nc2ccc(N3CCCCC3)cc2)c2cc(Cl)ccc2n1`: the Papp at 5 h, 10 µM in data set [2] came to 11.5 ×10⁻⁶ cm/s. Besides, the result in the data set on Klebsiella pneumoniae and with Escherichia coli was inactive. In addition, in data set [5], the CLint scaled at 2 µM stood at 60.5 mL/min/kg. In addition, the deltaG in data set [6] was -8.3 kcal/mol. Further, the selectivity ratio in [7] is 21.3; in data set [16] it was > 22.2. Besides, the figures for the CC50 at 72 h in data set [8] and in data set [23] were > 20000 nM and 11700 nM, respectively. Also, the figures for the remaining at 24 h, up to 10 µM in data set [9] and in data set [20] were 98.6% and 24.7%, respectively. The deltaH in data set [13] is -23.2 kcal/mol. Moreover, the Kd in data set [18] came to 900 nM. Further, the Ki in data set [19] worked out at 460 nM.
